Measurements from PMC9729583 (Antiviral Research, 2022).
Where two headings read alike, the source gives them in different places.

Key:
mNG-SARS-CoV-2 [1] = assay: microbe, parasite or virus in culture; format: cell-based
Calu-3 cells = assay: PrestoBlue cytotoxicity assay; format: cell-based, human; settings: Calu-3, 48 h incubation
Procedure, shortened: (§1)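 Calu-3 cells were grown per ATCC recommendations and seeded in 96-well plates. After 24 h, medium was replaced with serially diluted test compound for 48 h. Cells were then incubated 2 h with 5% PrestoBlue and fluorescence read at ex 555/em 585 nm. Viability was expressed as % of vehicle-treated cells. At least three independent experiments were run.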

mNG-SARS-CoV-2 [2] = assay: microbe, parasite or virus in culture; format: cell-based; settings: for % Inhibition: 50 µM; for inhibition at 50 µM: Severe acute respiratory syndrome coronavirus 2, Calu-3
SARS-CoV-2 Omicron BA.1 = assay: dose-response against SARS-CoV-2 Omicron BA.1 in Calu-3 cells; format: cell-based
wild-type SARS-CoV-2 [3] = settings: cited from earlier work
wild-type SARS-CoV-2 [4] = settings: Huh-7.5 cells ref Dittmar et al., 2021; cited from earlier work
mNG-SARS-CoV-2 [5] = assay: microbe, parasite or virus in culture; format: cell-based; remark: listed apart in the source
[6] = PrestoBlue cytotoxicity assay; format: cell-based, human; settings: human, Calu-3 cells
Procedure, shortened: as §1

3CLpro = 3CLpro (Severe acute respiratory syndrome coronavirus 2, UniProt P0DTD1); assay: 3CLpro enzymatic assay; format: biochemical, SARS-CoV-2; settings: data not shown
[7] = Severe acute respiratory syndrome coronavirus 2, Calu-3, read-out: BA.1 (EC50) Nuc, Calu-3, nucleocapsid staining
[8] = Severe acute respiratory syndrome coronavirus 2, Calu-3, read-out: BA.1 (EC50) dsRNA, Calu-3, dsRNA staining
[9] = Severe acute respiratory syndrome coronavirus 2, Calu-3

Compound	EC50 (mNG-SARS-CoV-2 [1])	CC50 (Calu-3 cells)	% Inhibition (mNG-SARS-CoV-2 [2])	further results
2-butylchrysin	18 µM	> 100 µM	95%	–
CC(C)=CCc1cc([C@@H]2CC(=O)c3c(O)cc(O)c(CC=C(C)C)c3O2)cc(CC=C(C)C)c1O [5-hydroxysophoranone]	20.2 µM	> 100 µM	100%	–
COc1cc([C@H]2OC[C@]3(O)[C@@H](c4ccc(O)c(OC)c4)OC[C@H]23)ccc1O [8-hydroxypinoresinol]	24.4 µM	> 100 µM	82%	–
N[C@H](CNc1nc(-c2ccncc2)nc2sc3c(c12)CCCC3)Cc1ccccc1 [CRT0066854]	–	–	–	EC50 (SARS-CoV-2 Omicron BA.1; read-out: BA.1 (EC50) Nuc, Calu-3, nucleocapsid staining): 0.3 µM; EC50 (SARS-CoV-2 Omicron BA.1; read-out: BA.1 (EC50) dsRNA, Calu-3, dsRNA staining): 0.1 µM
CC(C)C[C@H](NC(=O)OCc1ccccc1)C(=O)N[C@@H](CC1CCNC1=O)C(O)S(=O)(=O)O (stereo partly drawn) [GC376]	0.475 µM	–	–	EC50 (wild-type SARS-CoV-2 [3]; Vero E6 cells ref Dampalla et al., 2021): 0.23 µM; EC50 (wild-type SARS-CoV-2 [3]; Vero E6 cells ref Fu et al., 2020): 0.7 µM
Cn1c2ccccc2c2c3c(c4c5ccccc5n(CCC#N)c4c21)CNC3=O [Gö6976]	–	–	–	effect on SARS-CoV-2 BA.1 infection (SARS-CoV-2 Omicron BA.1): dramatic increase in susceptibility of cells to SARS-CoV-2 BA.1
COc1ccc2c(c1)c(C1=C(c3c[nH]c4ccccc34)C(=O)NC1=O)cn2CCCN(C)C [Gö6983]	–	–	–	effect on SARS-CoV-2 BA.1 infection (SARS-CoV-2 Omicron BA.1): dramatic increase in susceptibility of cells to SARS-CoV-2 BA.1
C/C=C(/C)C(=O)O[C@H]1C(C)=C[C@]23C(=O)[C@@H](C=C(CO)[C@@H](O)[C@]12O)[C@H]1[C@@H](C[C@H]3C)C1(C)C [PEP 005]	–	–	–	EC50 (SARS-CoV-2 Omicron BA.1; [7]): 0.7 µM; EC50 (SARS-CoV-2 Omicron BA.1; [8]): 1.5 µM
CCC(CC)COC(=O)[C@H](C)N[P@](=O)(OC[C@H]1O[C@@](C#N)(c2ccc3c(N)ncnn23)[C@H](O)[C@@H]1O)Oc1ccccc1 [RDV, remdesivir]	–	–	–	EC50 (wild-type SARS-CoV-2 [4]): 0.002 µM; EC50 (mNG-SARS-CoV-2 [5]; Severe acute respiratory syndrome coronavirus 2, Huh-7.5.1, read-out: EC50 (mNG)): 0.0036 µM; EC50 (mNG-SARS-CoV-2 [5]; Severe acute respiratory syndrome coronavirus 2, Huh-7.5.1, read-out: EC50 (nucleocapsid staining)): 0.0076 µM
CC1(C)C=Cc2c(cc3occ(-c4ccc(O)cc4)c(=O)c3c2O)O1 [alpinumisoflavone]	–	–	–	CC50 at 48 h [6]: > 100 µM; inhibition at 50 µM (mNG-SARS-CoV-2 [2]): 100%
C[C@@H]1CC[C@@]2(OC1)O[C@H]1C[C@H]3[C@@H]4CC[C@@H]5CC(=O)CC[C@]5(C)[C@H]4CC(=O)[C@]3(C)[C@@]1(O)[C@@H]2C [asparacemosone B]	4.04 µM	> 100 µM	83%	–
CCC/C=C/C=C/C(=O)O[C@H]1/C(=C/C(=O)OC)C[C@H]2C[C@H]([C@@H](C)O)OC(=O)C[C@H](O)C[C@@H]3C[C@H](OC(C)=O)C(C)(C)[C@](O)(C[C@@H]4C/C(=C/C(=O)OC)C[C@H](/C=C/C(C)(C)[C@]1(O)O2)O4)O3 [bryostatin, bryostatin-1]	–	–	–	EC50 (SARS-CoV-2 Omicron BA.1; [7]): 0.222 µM; EC50 (SARS-CoV-2 Omicron BA.1; [8]): 0.523 µM
CC(=O)O[C@H]1CC[C@]2(C)[C@H]3CC[C@]4(C)Oc5cc(C)oc(=O)c5C[C@H]4[C@]3(C)CC[C@H]2C1(C)C [chevalone B]	4.47 µM	> 100 µM	95%	–
CC(=O)O[C@H]1CC[C@]2(C)[C@H]3CC[C@]4(C)Oc5oc(C)cc(=O)c5C[C@H]4[C@]3(C)CC[C@H]2C1(C)C [chevalone C]	4.14 µM	93 µM	100%	–
O=c1cc(-c2ccccc2)oc2cc(O)cc(O)c12 [chrysin]	–	–	–	EC50 (mNG-SARS-CoV-2 [1]; [9]): 18.8 µM; CC50 at 48 h [6]: > 100 µM; inhibition at 50 µM (mNG-SARS-CoV-2 [2]): 99%
CC(C)=CCC[C@](C)(O)[C@H]1CC[C@]2(C)[C@@H]1CC[C@@H]1[C@@]3(C)CCC(=O)C(C)(C)[C@@H]3CC[C@]12C [dipterocarpol]	3.05 µM	–	–	CC50 at 48 h [6]: > 100 µM; inhibition at 50 µM (mNG-SARS-CoV-2 [2]): 99%

Compound	EC50 (mNG-SARS-CoV-2 [1])	CC50 (Calu-3 cells)	% Inhibition (mNG-SARS-CoV-2 [2])	further results
CC(C)=CCc1cc(-c2coc3c(CC=C(C)C)c(O)ccc3c2=O)ccc1O [erysubin F]	–	–	–	EC50 (mNG-SARS-CoV-2 [1]; [9]): 45.6 µM; CC50 at 48 h [6]: > 100 µM; inhibition at 50 µM (mNG-SARS-CoV-2 [2]): 100%
C=CC(C)(C)c1[nH]c2ccccc2c1-c1c(O)c(OC)c2c(c1OC)O[C@H]1Nc3ccccc3[C@@]21O [giluterrin]	5.44 µM	72 µM	–	–
CC1(O)O[C@@H](n2c3ccccc3c3c4c(c5c6ccccc6[nH]c5c32)CNC4=O)C[C@@H](N)[C@H]1O (stereo partly drawn) [holyrine B]	–	–	–	activity against 3CLpro (3CLpro): neither holyrine A nor B presented activity against 3CLpro
C=C1C[C@@]23CC[C@H]4[C@@](C)(CCC[C@@]4(C)C(=O)O)[C@@H]2CC[C@@H]1C3 [kaur-16-en-18-oic acid]	15.1 µM	> 100 µM	100%	–
CC(C)=CCC/C(C)=C/Cc1c(O)cc2oc3c(O)cccc3c(=O)c2c1O [mangostinone]	27.9 µM	–	–	CC50 at 48 h [6]: > 100 µM; inhibition at 50 µM (mNG-SARS-CoV-2 [2]): 92%
Cc1cc(O)c(C=O)c2c1C(=O)Oc1c(cc3c(c1C)C(=O)CC(C)(C)O3)O2 [mollicellin B]	6.79 µM	–	–	CC50 at 48 h [6]: > 100 µM; inhibition at 50 µM (mNG-SARS-CoV-2 [2]): 100%
COc1c2ccoc2c(OCC=C(C)C)c2oc(=O)ccc12 [phellopterin]	6.35 µM	–	–	CC50 at 48 h [6]: 93 µM; inhibition at 50 µM (mNG-SARS-CoV-2 [2]): 96%
CC(=O)O[C@@]12C[C@@H](C)[C@@]3(O)[C@@H](C=C(CO)C[C@]4(O)C(=O)C(C)=C[C@@H]34)[C@@H]1C2(C)C [prostratin]	–	–	–	EC50 (SARS-CoV-2 Omicron BA.1; [7]): 11.6 µM; EC50 (SARS-CoV-2 Omicron BA.1; [8]): 5 µM
C=C1C[C@H]2[C@@](C)(C(=O)C(O)=C3C(C)(C)C(=O)CC[C@@]32C)[C@@H]2C(=O)O[C@@](C)(C(=O)OC)C(=O)[C@@]12C [terretonin A]	7.31 µM	–	–	CC50 at 48 h [6]: > 100 µM; inhibition at 50 µM (mNG-SARS-CoV-2 [2]): 82%
COc1cc(-c2cc3c(c(=O)o2)C[C@]2(O)[C@@]4(C)C(=O)C=CC(C)(C)[C@]4(O)CC[C@@]2(C)O3)cc(OC)c1OC [territrem B]	6.64 µM	–	–	CC50 at 48 h [6]: > 100 µM; inhibition at 50 µM (mNG-SARS-CoV-2 [2]): 100%
acetyl hyrtiosal	1.97 µM	> 100 µM	97%	–
artahongkongene B	22 µM	> 100 µM	81%	–
asparacemosone A	20.7 µM	> 100 µM	95%	–
crotonolide F	8.21 µM	> 100 µM	97%	–
knecorticosanone G	3.5 µM	> 100 µM	100%	–
piperbonin A	3.61 µM	> 100 µM	100%	–
